This note sets out measurements from ChEMBL document CHEMBL3045665, “Synthesis and in vitro antiproliferative activity of novel (4-chloro- and 4-acyloxy-2-butynyl)thioquinolines” (2011).

In brackets after ≈: the same amount, converted by molar mass.

Holding throughout (format): functional
One assay relates to T47D. Kind of assay: Antiproliferative activity against Homo sapiens (human) T47D cells after 72 hr. The settings on record: read-out: ID50 (the source's name). Summed up:
(§1)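 Cells in opti-MEM with 2 mM glutamine, streptomycin, penicillin and 5% FCS at 37°C and 5% CO2. Plated at 10^4 cells/well 24 h before treatment, then exposed 72 h to 0.1–100 µg/ml (1 mg/ml stock in 10% DMSO, diluted in medium). Cells fixed with cold 50% TCA, stained with 0.4% SRB, dye extracted in 10 mM Tris, OD 540 nm. ID50 versus untreated control. Triplicates, 3–5 experiments.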

The test system of the next assay is B16. The assay can be described thus: Antiproliferative activity against Mus musculus (mouse) B16 cells after 72 hr. To be noted: B16, 72 h, read-out: ID50 (the source's name). The gist of the method: as §1
Another assay concerns CCRF-CEM. The assay can be described thus: Antiproliferative activity against Homo sapiens (human) CCRF-CEM cells after 72 hr. The settings on record: read-out: ID50 (the source's name). The gist of the method:
(§2)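 Leukemia cells were grown in suspension in opti-MEM with 2 mM glutamine, antibiotics and 5% FCS (37°C, 5% CO2) and seeded at 10^4 cells/well 24 h beforehand. They were exposed 72 h to 0.1–100 µg/ml (1 mg/ml stock in 10% DMSO). MTT was added for the final 3–4 h, followed by SDS/DMF lysis for 24 h and OD at 570 nm. ID50 is relative to untreated control; triplicates, 3–5 experiments.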

The subject of the next assay is P388. Kind of assay: Antiproliferative activity against Mus musculus (mouse) P388 cells after 72 hr. The settings on record: P388, 72 h, read-out: ID50 (the source's name). The gist of the method:
as §2

The nature of assay [1]: Antiproliferative activity against Homo sapiens (human) SW707 cells after 72 hr. To be noted: SW707, 72 h, read-out: ID50 (the source's name). Summed up:
as §1

`ClCC#CCSc1cnc2ccccc2c1Cl`: the IC50 in the assay with T47D was 3.2 mg/L (≈ 11.3 µM); in the assay with B16 it was 4 mg/L (≈ 14.2 µM); in the assay on CCRF-CEM, 3.7 mg/L (≈ 13.1 µM); with P388, 13.4 mg/L (≈ 47.5 µM); in assay [1] it was 3.3 mg/L (≈ 11.7 µM).
The like results for `CSc1cnc2ccccc2c1SCC#CCCl` were, in that order, 3.9 mg/L (≈ 13.3 µM), 16.9 mg/L (≈ 57.5 µM), 2.5 mg/L (≈ 8.51 µM), 2.7 mg/L (≈ 9.19 µM) and 3.7 mg/L (≈ 12.6 µM).
On the same counts, the results for `CSc1cnc2ccccc2c1[Se]CC#CCCl` are 0.7 mg/L (≈ 2.05 µM), 3.5 mg/L (≈ 10.3 µM), 1.7 mg/L (≈ 4.99 µM), 0.4 mg/L (≈ 1.17 µM) and 3.2 mg/L (≈ 9.39 µM).
The like results for `C#CCSc1cnc2ccccc2c1SCC#CCCl` were, in that order, 5.8 mg/L (≈ 18.2 µM), 52.8 mg/L (≈ 166 µM), 2.9 mg/L (≈ 9.12 µM), 3 mg/L (≈ 9.44 µM) and 12.9 mg/L (≈ 40.6 µM).
Consider `C#CCSc1cnc2ccccc2c1[Se]CC#CCCl`, for which the IC50 in the assay on T47D came to 0.4 mg/L (≈ 1.1 µM); in the assay with B16 it was 7.1 mg/L (≈ 19.5 µM); with CCRF-CEM it was 1.8 mg/L (≈ 4.93 µM); in the assay on P388, 0.8 mg/L (≈ 2.19 µM); in assay [1], 3.2 mg/L (≈ 8.77 µM).
`OCC#CCSc1cnc2ccccc2c1SCC#CCCl`: the IC50 was found to be 5.3 mg/L (≈ 15.2 µM) in the assay on T47D; 43.4 mg/L (≈ 125 µM) with B16; 3.3 mg/L (≈ 9.49 µM) in the assay with CCRF-CEM; 5.1 mg/L (≈ 14.7 µM) in the assay with P388; 19.8 mg/L (≈ 56.9 µM) in assay [1].
For the compound `OCC#CCSc1cnc2ccccc2c1[Se]CC#CCCl`, the IC50 stood at 1.7 mg/L (≈ 4.31 µM) in the assay on T47D; 3.8 mg/L (≈ 9.63 µM) in the assay on B16; 2.6 mg/L (≈ 6.59 µM) in the assay on CCRF-CEM; 2 mg/L (≈ 5.07 µM) with P388; 3.3 mg/L (≈ 8.36 µM) in assay [1].
`O=C(O)c1ccccc1C(=O)OCC#CCSc1cnc2ccccc2c1Cl`: the IC50 in the assay with B16 was determined as 53.8 mg/L (≈ 131 µM).
For the compound `O=C(/C=C/c1ccccc1)OCC#CCSc1cnc2ccccc2c1Cl`, the IC50 in the assay on T47D amounted to 22.8 mg/L (≈ 57.9 µM); in the assay with B16 it was 11.4 mg/L (≈ 28.9 µM); in the assay on CCRF-CEM, 15.4 mg/L (≈ 39.1 µM); with P388, 32.8 mg/L (≈ 83.3 µM); in assay [1], 48.8 mg/L (≈ 124 µM).
In the case of `CSc1cnc2ccccc2c1SCC#CCOC(=O)c1ccccc1C(=O)O`, the IC50 in the assay with T47D was 36.1 mg/L (≈ 85.2 µM); with B16, 18.1 mg/L (≈ 42.7 µM); with CCRF-CEM, 14.5 mg/L (≈ 34.2 µM); in the assay on P388, 35 mg/L (≈ 82.6 µM); in assay [1], 28.1 mg/L (≈ 66.3 µM).
On the same counts, the results for `CSc1cnc2ccccc2c1[Se]CC#CCOC(=O)c1ccccc1C(=O)O` are 3.2 mg/L (≈ 6.8 µM), 3.1 mg/L (≈ 6.59 µM), 4 mg/L (≈ 8.5 µM), 19.1 mg/L (≈ 40.6 µM) and 3.7 mg/L (≈ 7.87 µM).
With `CSc1cnc2ccccc2c1SCC#CCOC(=O)c1ccccc1`, the IC50 in the assay on B16 stood at 17.8 mg/L (≈ 46.9 µM); in the assay with CCRF-CEM it was 22.2 mg/L (≈ 58.5 µM).
For the compound `CSc1cnc2ccccc2c1[Se]CC#CCOC(=O)c1ccccc1`, the IC50 in the assay on T47D was found to be 2.2 mg/L (≈ 5.16 µM); in the assay on B16, 2.1 mg/L (≈ 4.92 µM); in the assay with CCRF-CEM, 1.9 mg/L (≈ 4.46 µM); in the assay on P388, 3.5 mg/L (≈ 8.21 µM); in assay [1], 3.6 mg/L (≈ 8.44 µM).
For `CCOC(=O)OCC#CCSc1c(SC)cnc2ccccc12`, the IC50 in the assay on T47D was determined as 34.2 mg/L (≈ 98.4 µM); with B16 it was 5.5 mg/L (≈ 15.8 µM); with CCRF-CEM, 13.2 mg/L (≈ 38 µM); in the assay on P388 it was 34.7 mg/L (≈ 99.9 µM); in assay [1], 33.1 mg/L (≈ 95.3 µM).
In the case of `CSc1cnc2ccccc2c1SCC#CCOC(=O)/C=C/c1ccccc1`, the IC50 was determined as 71.9 mg/L (≈ 177 µM) in the assay with T47D, 9.4 mg/L (≈ 23.2 µM) in the assay on B16, 18.1 mg/L (≈ 44.6 µM) with CCRF-CEM and 66.6 mg/L (≈ 164 µM) in assay [1].
Regarding `CSc1cnc2ccccc2c1[Se]CC#CCOC(=O)/C=C/c1ccccc1`, the IC50 in the assay on T47D worked out at 4.3 mg/L (≈ 9.5 µM); in the assay with B16 it was 3.1 mg/L (≈ 6.85 µM); in the assay with CCRF-CEM, 17.8 mg/L (≈ 39.3 µM); with P388, 43.9 mg/L (≈ 97 µM); in assay [1], 4.7 mg/L (≈ 10.4 µM).
As to `C#CCSc1cnc2ccccc2c1SCC#CCOC(=O)/C=C/c1ccccc1`, the IC50 with B16 is 14.7 mg/L (≈ 34.2 µM); in the assay on CCRF-CEM, 50.9 mg/L (≈ 118 µM).
